Source: ChEMBL document CHEMBL1157474, “[11C]cyclopropyl-FLB 457: a PET radioligand for low densities of dopamine D2 receptors” (Bioorg Med Chem, 2008)
One block for each molecule: values may come before it.

Experiments:
Macaca fascicularis [1] = test: Binding affinity to dopamine D2 receptor in iv dosed cynomolgus monkey brain cerebellum pretreated with raclopride by PET; type: organism-based; conditions: tested as the 11C-labelled form
Macaca fascicularis [2] = test: Binding affinity to dopamine D3 receptor in iv dosed cynomolgus monkey brain cerebellum pretreated with raclopride by PET; type: organism-based; conditions: tested as the 11C-labelled form
Brain = test: Drug uptake in iv dosed cynomolgus monkey brain after 7.5 mins by PET; type: ADME, organism-based, Macaca fascicularis; conditions: in vivo, 0.125 h
Outline: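 Ketamine/xylazine-anaesthetized cynomolgus monkeys given 56.2 ± 0.2 MBq [11C] tracer i.v. bolus over 5 sec into sural vein; 3D PET to 93 min. Whole-brain %ID = whole-brain ROI radioactivity concentration × ROI volume (~65 mL) / injected radioactivity × 100, plotted versus time; brain activity assumed unchanged radioligand.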

[3] = Ratio of drug uptake in cerebellum to putamen in iv dosed cynomolgus monkey after 84 mins by PET; type: ADME, organism-based, Macaca fascicularis; conditions: in vivo, 1.4 h
Outline: (§1)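 Baseline PET in ketamine/xylazine-anaesthetized cynomolgus monkeys after i.v. bolus of 56.2 ± 0.2 MBq tracer, scanned to 93 min. Regional radioactivity expressed as %SUV; region-to-cerebellum ratios taken at 84 min, cerebellum serving as reference region for free plus non-specific binding.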

[4] = Ratio of drug uptake in cerebellum to caudate nucleus in iv dosed cynomolgus monkey after 84 mins by PET; type: ADME, organism-based, Macaca fascicularis; conditions: in vivo, 1.4 h; outline: as §1
[5] = Ratio of drug uptake in cerebellum to pallidum in iv dosed cynomolgus monkey after 84 mins by PET; type: ADME, organism-based, Macaca fascicularis; conditions: in vivo, 1.4 h; outline: as §1
[6] = Ratio of drug uptake in cerebellum to thalamus in iv dosed cynomolgus monkey by PET; type: ADME, organism-based, Macaca fascicularis; conditions: in vivo
[7] = Ratio of drug uptake in cerebellum to frontal cortex in iv dosed cynomolgus monkey by PET; type: ADME, organism-based, Macaca fascicularis; conditions: in vivo
[8] = Ratio of drug uptake in cerebellum to parietal cortex in iv dosed cynomolgus monkey by PET; type: ADME, organism-based, Macaca fascicularis; conditions: in vivo
[9] = Ratio of drug uptake in cerebellum to temporal cortex in iv dosed cynomolgus monkey by PET; type: ADME, organism-based, Macaca fascicularis; conditions: in vivo
[10] = Metabolic stability in cynomolgus monkey plasma after 45 mins; type: ADME, cell-free, Macaca fascicularis; conditions: read-out: Stability
Outline: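 Monkey femoral vein blood drawn at 4, 15, 30, 45 min post-injection; plasma deproteinized with acetonitrile, centrifuged at 2000 x g, supernatant run on reverse-phase C18 radio-HPLC with acetonitrile/0.01 M phosphoric acid gradient, 6 mL/min; parent fraction versus polar metabolites; recovery checked by NaI well counting.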

[11] = Lipophilicity, log D at pH 7.4 by shake flask method; type: physicochemical; conditions: buffer
Outline: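 Shake-flask logD at pH 7.4: tracer in 1-octanol/phosphate buffer (pH 7.4), shaken 3 min; buffer replaced and repeated. Four octanol portions re-extracted with buffer (vortex 2 min, centrifuge 4 min at 2000 x g); both layers counted; D = octanol cpm/mL over buffer cpm/mL.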

[12] = Protein binding in cynomolgus monkey plasma at 10 MBq; type: ADME, cell-free, Macaca fascicularis; conditions: read-out: PPB (converted)
Outline: (§2)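 Monkey plasma (baseline or after raclopride pretreatment) mixed with tracer (~10 MBq) for 10 min at room temperature, then ultrafiltered (YM-30 membrane) by centrifugation; filtrate counted versus incubate. Duplicates; corrected for membrane binding using 0.9% NaCl controls.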

[13] = Protein binding in cynomolgus monkey plasma at 10 MBq in presence of raclopride; type: ADME, cell-free, Macaca fascicularis; conditions: read-out: PPB (converted); outline: as §2
[14] = Ratio of drug uptake in occipital cortex to cerebellum in iv dosed cynomolgus monkey by PET; conditions: in vivo
D(2) dopamine receptor = D(2) dopamine receptor (Homo sapiens, UniProt P14416); test: Binding affinity to dopamine D2 receptor
Chain of D(2) dopamine receptor (P14416 whole entry): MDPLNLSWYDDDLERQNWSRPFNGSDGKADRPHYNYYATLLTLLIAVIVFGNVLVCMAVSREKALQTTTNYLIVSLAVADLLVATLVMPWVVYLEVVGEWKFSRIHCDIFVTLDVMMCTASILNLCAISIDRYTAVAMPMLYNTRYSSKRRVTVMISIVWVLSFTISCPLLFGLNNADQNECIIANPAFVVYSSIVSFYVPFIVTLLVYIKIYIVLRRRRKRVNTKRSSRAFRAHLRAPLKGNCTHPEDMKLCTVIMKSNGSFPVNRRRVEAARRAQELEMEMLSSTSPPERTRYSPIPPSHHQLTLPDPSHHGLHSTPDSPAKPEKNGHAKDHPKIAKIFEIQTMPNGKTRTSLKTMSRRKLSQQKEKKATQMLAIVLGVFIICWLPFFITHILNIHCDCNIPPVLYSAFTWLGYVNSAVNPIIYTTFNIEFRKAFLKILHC

- Activity (Macaca fascicularis [1]): 50%
- Activity (Macaca fascicularis [2]): 50%
Compound: COc1cc(Br)cc(C(=O)NC[C@@H]2CCCN2CC2CC2)c1OC

- Drug uptake (Brain): 4.4 %ID
- Ratio [3]: 7.61
- Ratio [4]: 6.6
- Ratio [5]: 5.4
- Ratio [6]: 3.7
- Ratio [7]: 3.24
- Ratio [8]: 2.98
- Ratio [9]: 2.59
- remaining at 0.75 h [10]: 60%
- logD [11]: 1.82
- fraction unbound at 10 MBq [12]: 0.68
- fraction unbound at 10 MBq [13]: 0.64
- Ratio [14]: 2.08
Compound: COc1cc(Br)cc(C(=O)NC[C@@H]2CCCN2CC2CC2)c1O[11CH3]

- Ki (D(2) dopamine receptor): 3 pM
Compound: CCN1CCC[C@H]1CNC(=O)c1cc(Br)cc(OC)c1OC

- logD [11]: 1.33
Compound: CCN1CCC[C@H]1CNC(=O)c1cc(Br)cc(OC)c1O[11CH3]
